{"data": "Measured values of several laboratories", "target": "SNF-related serine/threonine-protein kinase (SNRK, Homo sapiens, UniProt Q9NRH2)", "One construct used (Q9NRH2 1-765)": "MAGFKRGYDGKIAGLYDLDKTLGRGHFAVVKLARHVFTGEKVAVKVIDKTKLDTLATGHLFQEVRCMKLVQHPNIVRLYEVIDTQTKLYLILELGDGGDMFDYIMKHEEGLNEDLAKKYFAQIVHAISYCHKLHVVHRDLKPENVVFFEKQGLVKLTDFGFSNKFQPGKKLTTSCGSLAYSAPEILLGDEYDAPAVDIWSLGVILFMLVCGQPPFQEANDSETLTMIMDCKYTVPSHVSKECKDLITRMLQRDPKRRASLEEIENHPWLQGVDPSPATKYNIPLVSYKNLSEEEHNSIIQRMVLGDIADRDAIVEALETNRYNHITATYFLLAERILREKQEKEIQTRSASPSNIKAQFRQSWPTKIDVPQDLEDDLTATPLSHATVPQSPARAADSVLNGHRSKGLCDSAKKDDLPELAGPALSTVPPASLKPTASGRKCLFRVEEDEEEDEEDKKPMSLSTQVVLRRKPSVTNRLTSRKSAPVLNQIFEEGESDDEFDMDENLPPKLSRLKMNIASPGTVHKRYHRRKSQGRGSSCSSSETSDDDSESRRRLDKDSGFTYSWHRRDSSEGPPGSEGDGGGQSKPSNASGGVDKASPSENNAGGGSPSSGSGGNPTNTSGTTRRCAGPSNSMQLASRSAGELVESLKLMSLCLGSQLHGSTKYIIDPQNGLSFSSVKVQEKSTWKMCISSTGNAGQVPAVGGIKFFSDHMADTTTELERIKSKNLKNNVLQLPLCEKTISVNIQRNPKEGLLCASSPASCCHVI", "note": "Each line is one published result; the experiments were not run side by side."}
{"Compound": "COc1ccc2c(c1)O[C@@H](c1ccc(OC)c(OC)c1)C[C@H]2NC(=O)C1(c2ccc3c(c2)OC(F)(F)O3)CC1", "assay": "cell-free assay, competition with immobilised ligand", "setting": "1 µM", "remaining binding": "90%"}
{"Compound": "CN(C)c1nccc(-c2cnc3ncccn23)n1", "assay": "binding", "setting": "1 µM", "remaining binding": "91%"}
{"Compound": "O=C(NCC1CCOCC1)c1n[nH]cc1NC(=O)c1c(F)cccc1F", "assay": "binding, competition with immobilised ligand", "setting": "1 µM", "remaining binding": "84%"}
{"Compound": "CN(C)c1nccc(-c2cnn3ncccc23)n1", "assay": "binding", "setting": "1 µM", "remaining binding": "100%"}
{"Compound": "CC(=O)N1CCC(c2ccc(C(=O)NC3=NCCN3)cc2C(F)(F)F)CC1", "assay": "cell-free assay, competition with immobilised ligand", "setting": "1 µM", "remaining binding": "98%"}
{"Compound": "CCN1CCN(Cc2ccc(C(=O)Nc3ccc(C)c(Oc4ccc5c(c4)CC(=O)N5)c3)cc2C(F)(F)F)CC1", "assay": "binding, competition with immobilised ligand", "setting": "1 µM", "remaining binding": "98%"}
{"Compound": "COc1cnc(Nc2cccc(S(N)(=O)=O)c2)nc1N1CCN(c2ccccc2)CC1", "assay": "binding, competition with immobilised ligand", "setting": "1 µM", "remaining binding": "88%"}
{"Compound": "C[C@H](c1ccnc(Nc2nc3ccc(-c4cc(N(C)C)ncn4)cc3[nH]2)c1)N1CCN(C(=O)CC(F)(F)F)CC1", "assay": "cell-free assay, competition with immobilised ligand", "setting": "0.1 µM", "remaining binding": "100%"}
{"Compound": "Cc1cnc(Nc2ccc(C(=O)N3CCC(N4CCCC4)CC3)cc2)nc1-c1cc2ccccc2s1", "assay": "binding, competition with immobilised ligand", "setting": "1 µM", "remaining binding": "100%"}
{"Compound": "O=c1nc(-c2ccccn2)sc2ccccc12", "assay": "binding, competition with immobilised ligand", "setting": "1 µM", "remaining binding": "100%"}
{"Compound": "c1cncc(-c2cccc(Nc3nccc(NC4CCCCC4)n3)c2)c1", "assay": "binding, competition with immobilised ligand", "setting": "10 µM", "remaining binding": "69%"}
{"Compound": "CS(=O)(=O)NCC[C@H](NC(=O)c1cncc2c1cnn2-c1ccc(F)cc1)c1ccnc(S(C)(=O)=O)c1", "assay": "cell-free assay, competition with immobilised ligand", "setting": "1 µM", "remaining binding": "100%"}
{"Compound": "c1cnn2ncc(-c3ccnc(N4CCC45COC5)n3)c2c1", "assay": "binding", "setting": "1 µM", "remaining binding": "67%"}
{"Compound": "O=C(NCCCN1CCOCC1)c1ccc(Nc2nccc(-c3cc4ccccc4s3)n2)cc1", "assay": "binding, competition with immobilised ligand", "setting": "1 µM", "remaining binding": "99%"}
{"Compound": "Cc1cnn2ncc(-c3ccnc(N(C)C)n3)c2c1", "assay": "binding", "setting": "1 µM", "remaining binding": "79%"}
{"Compound": "CN(c1ccnc(CNc2nc(Nc3ccc4c(c3)CC(=O)N4)ncc2C(F)(F)F)n1)S(C)(=O)=O", "assay": "cell-free assay, competition with immobilised ligand", "setting": "1 µM", "remaining binding": "85%"}
{"Compound": "C[C@H]1CCN(c2nccc(-c3cnn4ncccc34)n2)C1", "assay": "binding", "setting": "1 µM", "remaining binding": "81%"}
{"Compound": "O=C(c1ccc(Nc2ncc(Cl)c(-c3ccc(Cl)s3)n2)cc1)N1CCC(N2CCCC2)CC1", "assay": "binding, competition with immobilised ligand", "setting": "1 µM", "remaining binding": "87%"}
{"Compound": "N[C@H]1CCN(c2nccc(-c3cnn4ncccc34)n2)C1", "assay": "binding", "setting": "1 µM", "remaining binding": "100%"}
{"Compound": "C[C@@H](c1ccc(-n2cnc3c(N)ncnc32)cc1)N1CCc2nn(C)c(Cc3ccccc3)c2C1=O", "assay": "binding, competition with immobilised ligand", "setting": "0.1 µM", "remaining binding": "98%"}
{"Compound": "CN(c1nccc(-c2cnn3ncccc23)n1)C1CC1", "assay": "binding", "setting": "1 µM", "remaining binding": "100%"}
{"Compound": "FC(F)(F)Oc1cccc(-c2cnc3ccc(-c4ccncc4)nn23)c1", "assay": "binding, competition with immobilised ligand", "setting": "5 µM", "remaining binding": "71%"}
